In PubChem BioAssay AID2097 (Broad Institute, 2009):
Among all 300,000 compounds or so, about 120 (0.04%) were called active. Only a selection was taken, and actives are over-represented in it overall. Values without a mark were called inactive.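 Rule for the calls: active = more than half of replicate wells score below -50%, meaning over 50% inhibition versus plate controls; inconclusive = some replicates but at most half score below -50%; inactive = no replicate scores below -50%.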

What follows are compounds tested against Glycogen synthase kinase-3 beta (Homo sapiens) (UniProt P49841) (assay: blockers of GSK3B enzyme activity – biochemical, cell-free homogeneous, HTS, primary screen (AID 2097;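 note: 0% = median DMSO wells and -100% = median GW8510 positive control wells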)). Conditions: GST-GSK3beta kinase, ADP-Glo luminescence, 60 min; at 10 µM; hits give low values.
Glycogen synthase kinase-3 beta (Homo sapiens), sequence (P49841 whole entry, looked up): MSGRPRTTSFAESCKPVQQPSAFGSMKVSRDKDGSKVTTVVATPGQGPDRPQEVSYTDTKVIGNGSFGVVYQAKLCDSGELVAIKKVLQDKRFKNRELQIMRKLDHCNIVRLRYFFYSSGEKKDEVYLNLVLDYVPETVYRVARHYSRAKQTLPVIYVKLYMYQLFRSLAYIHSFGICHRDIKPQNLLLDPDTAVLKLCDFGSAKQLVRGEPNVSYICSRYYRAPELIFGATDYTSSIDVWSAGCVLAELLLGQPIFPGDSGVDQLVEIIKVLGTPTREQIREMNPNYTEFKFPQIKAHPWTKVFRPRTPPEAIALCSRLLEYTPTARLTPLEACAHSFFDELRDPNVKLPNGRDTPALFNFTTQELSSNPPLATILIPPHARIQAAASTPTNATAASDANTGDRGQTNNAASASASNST
How it was run: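 Assay system: GST-tagged human GSK3beta kinase, cell-free; Input: 1.6 ng GSK3beta; Medium: Tris/MgCl2 kinase buffer; Timing: 60 min enzyme reaction, room temperature; Signal: ADP-Glo luminescence quantifying ADP generated by kinase; Evaluation: score relative to plate controls; Benchmarks: DMSO neutral wells and GW8510 at 20 µM as positive.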

SMILES	activity score (negative = inhibition)
CCc1nnc(NC(=O)CSCc2cc(=O)n3cc(C)sc3n2)s1	1.76%
OCCCNc1nccc(-c2cc(Nc3cccc(Cl)c3)ncn2)n1	-98.4% (active)
Nc1nonc1-n1nnc(C(=O)N/N=C/c2ccccc2O)c1CN1CCCC1	-36.9%
O=C(CSc1ccc(-c2ccc(-n3cccn3)cc2)nn1)Nc1ccc([N+](=O)[O-])cc1	-1.44%
COc1ccc2ccccc2c1CNCc1ccccn1	-4.15%
CN(Cc1ccccc1)CC(O)COc1ccc(CNCc2cc3ccccc3s2)cc1 (stereo not given)	2.68%
O=C(CCN1C(=O)c2ccccc2C1=O)NNC(=O)c1ccc(Cl)cc1Cl	1.29%
CC(CCc1ccccc1)NCC(O)c1cccc([N+](=O)[O-])c1 (stereo not given)	0.339%
O=C1CCN(CCc2ccccc2)CCN1CCOc1ccccc1	3.91%
CC(C)c1ccc(NC(=O)CCN2C(=O)c3ccc([N+](=O)[O-])cc3C2=O)cc1	-3.13%
CN1C2CCC1/C(=C\c1ccccc1Cl)C(=O)/C2=C\c1ccccc1Cl	0.435%
Cc1ccc(OCCNC(=O)CNC(=O)c2ccc(C)c(C)c2)cc1	-1.65%
COC(=O)/C(=C\Nc1ccccc1)NC(=O)c1ccc(Cl)cc1Cl	1.73%
CCC1(c2ccccc2)NC(=O)N(CC(=O)Nc2ccccc2C(=O)NC2CCCC2)C1=O (stereo not given)	1.66%
CC(=O)C1=C(C)NC(C)=C(C(C)=O)C1c1cn(-c2ccccc2)nc1-c1cccs1	-1.7%
Cc1nc(SCC(=O)NC2CCCC2)[nH]c(=O)c1C	1.74%
COc1cc(C(=O)NCc2nnc(SCC(=O)Nc3nc4ccc(C)cc4s3)o2)cc(OC)c1OC	-2.02%
COc1ccc(C2OCC3(CO2)SC(=O)NC3=O)cc1OC (stereo not given)	-1.61%
COc1ccccc1-n1c(=S)[nH]c2c(sc(=S)n2-c2ccc(C)cc2C)c1=O	-0.962%
COCCCNC(=O)CNC(=S)N(Cc1cc(OC)c(OC)c(OC)c1)C1CCCC1	-1.22%

SMILES	activity score (negative = inhibition)
Cc1ccc(OCC(=O)Nc2ccc(C(=O)O)cc2NC(=O)COc2ccc(C)c(C)c2)cc1C	2.29%
CCOC(=O)C[C@H]1c2ccc(C(F)(F)F)cc2S(=O)(=O)N1c1ccccc1	3.21%
Cc1cccc(NC(=O)C2CC(=O)OC23CCCC3)c1 (stereo not given)	2.08%
CCS(=O)(=O)N1CCC(N2CCN(c3ccccc3)CC2)CC1	1%
O=C(Nc1cccc(Cl)c1)Nc1ccccc1NS(=O)(=O)c1cccs1	1.54%
Nc1nc(NCCCN2CCOCC2)nc(Nc2ccccc2)c1[N+](=O)[O-]	-73.5% (active)
COc1ccc(CCc2nc(-c3cccs3)no2)cc1	2.12%
CCCCn1c(=O)c(CCC(=O)OCC(=O)Nc2ccc(C)c(Cl)c2)nc2ccccc21	-3%
CN1CCN(/N=C2/C(=O)Nc3ccc([N+](=O)[O-])cc32)CC1	-63.8% (active)
COc1ccc(NC(=O)CCC(=O)N2CCN(S(=O)(=O)c3ccc(C)cc3)CC2)c(OC)c1	-0.163%
CC(C)Cc1ccc(C(C)C(=N)N)cc1 (stereo not given)	-0.885%
CCC(C)(C)NC(=O)C(c1cccc(OC)c1OC)N(CC(C)C)C(=O)CCC(=O)Nc1cc(C)on1 (stereo not given)	-2.19%
Cc1ccn2c(=O)c(NC(=O)c3cccc4ccccc34)c(C)nc2c1	-0.598%
COc1cc(CN2CCC(n3nccc3NC(=O)CCCc3ccccc3)CC2)ccc1O	1.56%
O=C(CCCN1C(=O)CSc2ncccc21)N1CCN(c2cccc(C(F)(F)F)c2)CC1	-4.32%
COCCn1c(C)cc(C(=O)CSc2nc3ccccc3c(=O)n2C(C)COC)c1C (stereo not given)	-2.4%
C1=C(N2CCOCC2)/C(=C/c2nc3ccccc3[nH]2)CC1	-1.13%
CCC(C(=O)OCC(=O)Nc1ccccc1-c1ccccc1)c1ccccc1 (stereo not given)	0.894%
O=C(/C=C/c1cccc([N+](=O)[O-])c1)NCCSCc1ccco1	-1%
Cc1cc(C)n2nc(C(=O)N(C)C(c3ccccc3)c3ccccc3)nc2n1	-1.04%

SMILES	activity score (negative = inhibition)
O=C1C(=O)N(CCCN2CCOCC2)C(c2ccc([N+](=O)[O-])cc2)/C1=C(\O)c1ccc2c(c1)OCCO2 (stereo not given)	1.45%
CCN(C(=O)C1CCCN(c2nc(-c3ccc(OC)cc3)no2)C1)c1ccc(OC)cc1 (stereo not given)	-3.3%
O=C(Cc1ccccc1)NCC1OCCc2ccccc21 (stereo not given)	1.24%
CC1(C)Cc2ccccc2/C(=C/C(=O)c2ccccc2)N1	-1.05%
Cc1nn(-c2ccccc2)c2c1c(C)c(CCC(=O)NCC1CCCO1)c(=O)n2C (stereo not given)	-0.881%
COCCn1c(SCC(=O)Nc2ccccc2F)nc2c(c1=O)SCC2	0.573%
CCNC(=S)N(CCN(CC)CC)Cc1cc2cc3c(cc2[nH]c1=O)OCCO3	1.49%
CC(=O)N1CCSc2ccc(S(=O)(=O)N3CCC(C)CC3)cc21	1.34%
O=CN1CCN(C(=O)c2ccc3c(c2)OCO3)CC1	2.93%
CCOc1ccc(NC(=O)c2ccc(NC(=O)CN3C(=O)C(=O)N(CC(C)C)C3=O)cc2)cc1	0.0927%
CCS(=O)(=O)c1ccc(-c2cccc(NC(=O)c3ccc(Br)o3)c2)nn1	2.73%
COc1ccc(N(CC(=O)N2CCCCCC2)S(=O)(=O)c2ccccc2)cc1	-4.12%
O=C(N/N=C/c1ccccc1O)/C(=C/c1ccccc1)CCO	0.241%
CCN(CC(=O)N1CCCC1)S(=O)(=O)c1ccc(F)cc1	-0.618%
CC(=O)N1CCN(S(=O)(=O)c2cccc(C(=O)NC3CCC(C)CC3)c2)CC1 (stereo not given)	-4.6%
NC(=O)C[n+]1cccc(C(N)=O)c1	2.13%
COc1ccccc1N1CCC(N2CCN(CC(C)(C)C)C(CCO)C2)CC1 (stereo not given)	-1.04%
Cc1ccc(C2SCC(=O)N2c2ccccc2)cc1 (stereo not given)	-1.18%
NNC(=O)c1nnn(-c2nonc2N)c1CN1CCCC1	2.11%
COc1ccc(-n2nc(C(=O)NCC(=O)N3CCCCCC3)c3ccccc3c2=O)cc1Cl	-0.439%
